{"source": "ChEMBL document CHEMBL2086264", "key": {"[1]": {"experiment": "Inhibition of Staphylococcus aureus PlsY expressed in Escherichia coli FB23281 using [U-14C]glycerol-PO4 as substrate after 20 mins by scintillation counting", "method_in_brief": "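Membranes from E. coli FB23281 (ΔplsY) expressing S. aureus PlsY (SA1187), 4 µg per reaction. pH 7.4 buffer of 100 mM Tris–HCl, 150 mM NaCl, 1 mg/mL BSA and 5 mM Na3VO4, with 100 µM [U-14C]glycerol-PO4. Started with 16:0-PO4 (final 100 µM), 20 min at 37°C. Spotted on filter discs, washed in graded ice-cold TCA, scintillation counted.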"}, "Staphylococcus aureus [2]": {"system": "Staphylococcus aureus", "experiment": "Antibacterial activity against Staphylococcus aureus ATCC 29213 after overnight incubation by microbroth dilution assay", "assay_type": "functional", "method_in_brief": "(§1)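 CLSI M7A7 microbroth dilution in Mueller-Hinton broth; S. pneumoniae broth given 5% lysed horse blood. DMSO stocks of 10 mg/mL; twofold dilutions to final 200–0.0125 µg/mL. Mid-log inoculum (OD600 0.5) diluted to final OD600 0.0005 (~10^5 CFU/mL). Overnight at 37°C; MIC is the lowest concentration inhibiting 90% of visible growth.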"}, "Streptococcus pneumoniae": {"system": "Streptococcus pneumoniae", "experiment": "Antibacterial activity against Streptococcus pneumoniae R6 after overnight incubation by microbroth dilution assay", "assay_type": "functional", "method_in_brief": "as §1"}, "[3]": {"system": "Staphylococcus aureus subsp. aureus RN4220", "experiment": "Inhibition of PlsY-mediated lipid synthesis in Staphylococcus aureus RN4220 harboring gpsA mutant assessed as inhibition of [14C]acetate incorporation into fatty acid at 50 uM incubated for 15 mins prior to [14C]acetate addition measured after 30 mins by scintillation counting", "method_in_brief": "(§2)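 Mid-log S. aureus RN4220 (OD600 0.5) split into 10 mL aliquots. Compound or DMSO added for 15 min, then 10 µCi [14C]acetate for 30 min. Cells PBS-washed, lipids extracted by Bligh–Dyer, scintillation counted and normalized to OD600. Duplicates, mean with standard error.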"}, "Staphylococcus aureus [4]": {"system": "Staphylococcus aureus", "experiment": "Inhibition of protein synthesis in Staphylococcus aureus RN4220 harboring gpsA mutant assessed as inhibition of [3H]amino acid incorporation into protein at 50 uM incubated for 15 mins before [3H]amino acid addition measured after 30 mins by scintillation counting", "assay_type": "functional, organism-based", "method_in_brief": "(§3)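 RN4220 at OD600 0.5 in 10 mL aliquots, 15 min with compound. Then 30 min with 10 µCi label: 3H amino acid mix (protein), [3H]thymidine (DNA) or [3H]uracil (stable RNA). Cells collected on 0.45 µm filters, counted, OD600-normalized and expressed relative to untreated cells. Duplicates, mean with standard error.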"}, "Staphylococcus aureus [5]": {"system": "Staphylococcus aureus", "experiment": "Inhibition of DNA synthesis in Staphylococcus aureus RN4220 harboring gpsA mutant assessed as inhibition of [3H]thymidine incorporation into DNA at 50 uM incubated for 15 mins before [3H]thymidine addition measured after 30 mins by scintillation counting", "assay_type": "functional, organism-based", "method_in_brief": "as §3"}, "Staphylococcus aureus [6]": {"system": "Staphylococcus aureus", "experiment": "Inhibition of RNA synthesis in Staphylococcus aureus RN4220 harboring gpsA mutant assessed as inhibition of [3H]uracil incorporation into RNA at 50 uM incubated for 15 mins before [3H]uracil addition measured after 30 mins by scintillation counting", "assay_type": "functional, organism-based", "method_in_brief": "as §3"}, "[7]": {"system": "Staphylococcus aureus subsp. aureus RN4220", "experiment": "Inhibition of PlsY-mediated lipid synthesis in Staphylococcus aureus RN4220 harboring gpsA mutant assessed as inhibition of [14C]acetate incorporation into fatty acid incubated for 15 mins prior to [14C]acetate addition measured after 30 mins by scintillation counting", "method_in_brief": "as §2"}, "[8]": {"system": "Staphylococcus aureus subsp. aureus RN4220", "experiment": "Inhibition of PlsY in Staphylococcus aureus RN4220 harboring gpsA mutant assessed as Fab4-mediated fatty acid chain elongation measured as 16C fatty acid level at 25 uM after 2.5 hrs by mass spectrophotometry", "set-up": "scale not given: the % may be the effect or the level left", "method_in_brief": "(§4)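 RN4220 grown in Luria-Bertani broth at 37°C with 225 rpm shaking to OD600 0.5. 50 mL cultures treated for 2.5 h alongside a DMSO control. Lipids extracted by Bligh–Dyer and fatty acids analyzed by gas chromatography. Weight percent, mean of duplicates; not detected means <1%.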"}, "[9]": {"system": "Staphylococcus aureus subsp. aureus RN4220", "experiment": "Inhibition of PlsY in Staphylococcus aureus RN4220 harboring gpsA mutant assessed as Fab4-mediated fatty acid chain elongation measured as 17C fatty acid level at 25 uM after 2.5 hrs by mass spectrophotometry", "set-up": "scale not given: the % may be the effect or the level left", "method_in_brief": "as §4"}, "[10]": {"system": "Staphylococcus aureus subsp. aureus RN4220", "experiment": "Inhibition of PlsY in Staphylococcus aureus RN4220 harboring gpsA mutant assessed as Fab4-mediated fatty acid chain elongation measured as 19C fatty acid level at 25 uM after 2.5 hrs by mass spectrophotometry", "set-up": "scale not given: the % may be the effect or the level left", "method_in_brief": "as §4"}, "[11]": {"system": "Staphylococcus aureus subsp. aureus RN4220", "experiment": "Inhibition of PlsY in Staphylococcus aureus RN4220 harboring gpsA mutant assessed as Fab4-mediated fatty acid chain elongation measured as 21C fatty acid level at 25 uM after 2.5 hrs by mass spectrophotometry", "set-up": "scale not given: the % may be the effect or the level left", "method_in_brief": "as §4"}, "[12]": {"system": "Staphylococcus aureus subsp. aureus RN4220", "experiment": "Inhibition of PlsY in Staphylococcus aureus RN4220 harboring gpsA mutant assessed as Fab4-mediated fatty acid chain elongation measured as 15C fatty acid level at 50 uM after 2.5 hrs by mass spectrophotometry", "set-up": "scale not given: the % may be the effect or the level left", "method_in_brief": "as §4"}, "[13]": {"system": "Staphylococcus aureus subsp. aureus RN4220", "experiment": "Inhibition of PlsY in Staphylococcus aureus RN4220 harboring gpsA mutant assessed as Fab4-mediated fatty acid chain elongation measured as 19C fatty acid level at 50 uM after 2.5 hrs by mass spectrophotometry", "set-up": "scale not given: the % may be the effect or the level left", "method_in_brief": "as §4"}, "[14]": {"system": "Staphylococcus aureus subsp. aureus RN4220", "experiment": "Inhibition of PlsY in Staphylococcus aureus RN4220 harboring gpsA mutant assessed as Fab4-mediated fatty acid chain elongation measured as 20C fatty acid level at 50 uM after 2.5 hrs by mass spectrophotometry", "set-up": "scale not given: the % may be the effect or the level left", "method_in_brief": "as §4"}, "[15]": {"system": "Staphylococcus aureus subsp. aureus RN4220", "experiment": "Inhibition of PlsY in Staphylococcus aureus RN4220 harboring gpsA mutant assessed as Fab4-mediated fatty acid chain elongation measured as 21C fatty acid level at 50 uM after 2.5 hrs by mass spectrophotometry", "set-up": "scale not given: the % may be the effect or the level left", "method_in_brief": "as §4"}, "[16]": {"system": "Staphylococcus aureus subsp. aureus RN4220", "experiment": "Inhibition of PlsY in Staphylococcus aureus RN4220 harboring gpsA mutant assessed as 34C phophotidylglycerol formation at 25 uM after 2.5 hrs by mass spectrophotometry", "method_in_brief": "(§5)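 RN4220 grown in Luria-Bertani broth at 37°C to OD600 0.5. 50 mL aliquots treated for 2.5 h alongside a DMSO control. Cells PBS-washed, lipids extracted by Bligh–Dyer. Phosphatidylglycerol molecular species distribution determined by mass spectrometry.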"}, "[17]": {"system": "Staphylococcus aureus subsp. aureus RN4220", "experiment": "Inhibition of PlsY in Staphylococcus aureus RN4220 harboring gpsA mutant assessed as 35C phophotidylglycerol formation at 50 uM after 2.5 hrs by mass spectrophotometry", "method_in_brief": "as §5"}, "[18]": {"system": "Staphylococcus aureus subsp. aureus RN4220", "experiment": "Inhibition of PlsY in Staphylococcus aureus RN4220 harboring gpsA mutant assessed as 36C phophotidylglycerol formation at 50 uM after 2.5 hrs by mass spectrophotometry", "method_in_brief": "as §5"}, "[19]": {"system": "Staphylococcus aureus subsp. aureus RN4220", "experiment": "Inhibition of PlsY in Staphylococcus aureus RN4220 harboring gpsA mutant assessed as accumulation of long chain acyl-ACP at 12.5 to 100 uM after 2.5 hrs by Western blot analysis", "method_in_brief": "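Mid-log RN4220 (OD600 0.5) in 50 mL aliquots treated with compound at 37°C. Cell extracts loaded according to OD600 for similar total protein. Acyl-ACP species separated on 15% polyacrylamide gels containing 2 M urea, then detected by western blot with anti-ACP antibody.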"}, "Bacillus anthracis [20]": {"system": "Bacillus anthracis", "experiment": "Inhibition of protein synthesis in Bacillus anthracis sterne assessed as Inhibition of [3H]amino acid incorporation into protein incubated for 15 mins prior to [3H]amino acid addition measured after 30 mins by scintillation counting", "assay_type": "functional, organism-based"}, "Bacillus anthracis [21]": {"system": "Bacillus anthracis", "experiment": "Inhibition of RNA synthesis in Bacillus anthracis sterne assessed as Inhibition of [3H]uracil incorporation into RNA incubated for 15 mins prior to [3H]uracil addition measured after 30 mins by scintillation counting", "assay_type": "functional, organism-based"}}, "note": "The source made the active and inactive calls. No cut-off for these calls is given here."}
{"smiles": "O=C(CCCCCCCc1ccccc1)NS(=O)(=O)Oc1ccccc1", "values": [{"measurement": "IC50", "setting": "[1]", "value": 25, "unit": "µM"}, {"measurement": "MIC90", "setting": "Staphylococcus aureus [2]", "value": 12.5, "unit": "µg/mL"}, {"measurement": "MIC90", "setting": "Streptococcus pneumoniae", "value": 100, "unit": "µg/mL"}, {"measurement": "inhibition", "setting": "[3]", "value": "Active"}, {"measurement": "inhibition", "setting": "Staphylococcus aureus [4]", "value": "inactive"}, {"measurement": "inhibition", "setting": "Staphylococcus aureus [5]", "value": "inactive"}, {"measurement": "inhibition", "setting": "Staphylococcus aureus [6]", "value": "inactive"}, {"measurement": "inhibition", "setting": "[7]", "value": "Dose-dependent effect"}, {"measurement": "Activity", "setting": "[8]", "value": 5, "unit": "%"}, {"measurement": "Activity", "setting": "[9]", "value": 10, "unit": "%"}, {"measurement": "Activity", "setting": "[10]", "value": 18, "unit": "%"}, {"measurement": "Activity", "setting": "[11]", "value": 12, "unit": "%"}, {"measurement": "Activity", "setting": "[12]", "value": 32, "unit": "%"}, {"measurement": "Activity", "setting": "[13]", "value": 14, "unit": "%"}, {"measurement": "Activity", "setting": "[14]", "value": 13, "unit": "%"}, {"measurement": "Activity", "setting": "[15]", "value": 14, "unit": "%"}, {"measurement": "inhibition", "setting": "[16]", "value": "Active"}, {"measurement": "inhibition", "setting": "[17]", "value": "Active"}, {"measurement": "inhibition", "setting": "[18]", "value": "Active"}, {"measurement": "inhibition", "setting": "[19]", "value": "Active"}, {"measurement": "inhibition", "setting": "Bacillus anthracis [20]", "value": "Active"}, {"measurement": "inhibition", "setting": "Bacillus anthracis [21]", "value": "Active"}]}
